Screening data: PubChem, several laboratories
Hits are enriched below; roughly 9.4% of the tested compounds scored in any of these assays.
T cruzi inh: blocks replication of Trypanosoma cruzi; inhibition, % (no concentration beside the values); 300,000 compounds, 1.4% hits; T. cruzi beta-gal in NIH3T3, luminescence, 90 h; AID 1885;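 active = mean inhibition across valid replicates above about 55%, limit read from the data; inconclusive = mean below that limit but half or more replicates reach it; inactive = mean below it, under half of replicates reach it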;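 note: signal also drops with host cell toxicity which is not excluded here; higher percent means less beta-gal luminescence so fewer parasites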
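compound dosing = single 50 nL compound addition per well in DMSO | material = NIH/3T3 host cells with β-galactosidase reporter T. cruzi | input = 5,000 host fibroblasts per well | timing = ≥90 h infection period, 3 h prior cell attachment | read-out basis = percent inhibition of parasite-derived β-gal signal | detection = GalScreen β-gal luminescence, detergent lysis, 60 min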
CSC inhib: blocks cancer stem cells; cancer stem cell-like cells viability, luminescence; 300,000 compounds, 1.1% hits; AID 2717; inhibition, % at 7.5 µM; in the data active = inhibition above about 75%; inconclusive = no clear call, values can overlap the other calls; tested in HMLE shEcad cells
Mdm2-MdmX inh: inhibitors of human Mdm2/MdmX interaction; AID 485346; O15151+Q00987; SaOS-2 split-luciferase Mdm2/MdmX complementation, luminescence; 330,000 compounds, 3% hits; inhibition, % at 8 µM;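 active = inhibition of at least 50% at 8 µM in the primary screen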
SKKanGAS inh: inhibitors of SKKanGAS S. pyogenes growth in kanamycin (SK-promoter or general growth effect). BacTiter-Glo, 6 h. inhibition, % at 7.5 µM. 300,000 compounds, 1.3% hits;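 active = mean replicate score, as percent of positive control median, at least 50; inconclusive = mean below 50 but one replicate at or above 50; inactive = mean and every replicate below 50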;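 note: strain carries kanamycin resistance gene driven by streptokinase promoter and grows in 40 µg/ml kanamycin; loss of luminescence reflects streptokinase promoter inhibition or plain growth inhibition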
Lmaj promast: reduces viability of Leishmania major promastigotes; resazurin fluorescence viability; inhibition, % at 10 µM; 200,000 compounds, 9% hits; AID 1063; in the data active = inhibition above about 50%;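 note: promastigotes grown with compound for 44 hours at 28 °C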
Beta apoptosis: blocks beta cell apoptosis; INS-1E cytokine-induced death, ATP luminescence, 48 h; percent of positive-control rescue, neutral wells zero; protection from apoptosis, % (concentration not given with the values); 300,000 compounds, 0.8% hits; AID 435005;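 active = Every replicate reaches about 75%, or at least half do and their mean reaches it too, limit read from the data; inconclusive = At least half of replicates reach the limit but their mean does not; inactive = Under half of replicates reach the limit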;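 note: higher means more ATP so stronger rescue from cytokine killing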
Mdm2 MdmX conf: human Mdm2/MdmX binding inhibition, confirmed | shares compounds with Mdm2-MdmX inh | luminescent assay | inhibition, % at 8 µM | 10,000 compounds, 55% hits | AID 489028; in the data active = inhibition above about 40%
Full FLuc ctr: counter-screen for Mdm2/MdmX inhibitors: full-length luciferase; AID 504607; SaOS-2 full-length luciferase counterscreen, luminescence; 6,200 compounds, 77% hits; shares compounds with Mdm2-MdmX inh; inhibition, % at 8 µM;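 active = mean inhibition at 8 µM reaching about 37%, which flags the compound as non-specific, limit read from the data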;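 note: p53-null SaOS-2 cells with luciferase driven by a doxycycline-inducible promoter; compound on cells about two nights before reading with doxycycline added after day one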
Hits are given with their value.

Oc1ccc(-[n+]2c(-c3ccccc3)cc(-c3ccccc3)cc2-c2ccccc2)cc1 was read as T cruzi inh inactive, CSC inhib inactive, Mdm2-MdmX inh 98, SKKanGAS inh inactive, Beta apoptosis 123, Mdm2 MdmX conf 71 and Full FLuc ctr 59.
Screening CN[C@@H]1C[C@@H](c2ccc(Cl)c(Cl)c2)c2ccccc21 returned T cruzi inh inactive, CSC inhib inactive, Mdm2-MdmX inh 82, SKKanGAS inh inactive, Beta apoptosis inactive and Mdm2 MdmX conf inactive.
For Cn1cccc1/C=C1/C(=O)NC(=O)N(C(C)(C)C)C1=O the results were T cruzi inh inactive, CSC inhib inactive, Mdm2-MdmX inh inactive, SKKanGAS inh inactive and Beta apoptosis inactive.
For COc1ccc(CCNC(=O)c2c(N)n(CCN3CCOCC3)c3nc4ccccc4nc23)cc1OC the results were T cruzi inh inactive, CSC inhib inactive, Mdm2-MdmX inh 54, SKKanGAS inh inactive, Lmaj promast 100, Beta apoptosis inactive and Mdm2 MdmX conf inactive.
Screening Cc1cc(C)cc(N2C(=O)NC(=O)/C(=C\c3cccn3-c3ccc(Cl)cc3)C2=O)c1 returned T cruzi inh inactive, Mdm2-MdmX inh 69, SKKanGAS inh inactive, Lmaj promast 92, Beta apoptosis inactive, Mdm2 MdmX conf 56 and Full FLuc ctr 79.
For CC(C)CC(C)N (stereo unspecified) the results were CSC inhib inactive, Mdm2-MdmX inh inactive and Beta apoptosis inactive.
`O=C(O)c1ccc(-n2c(O)c(/C=C3\C=Nc4ccccc43)c(=O)[nH]c2=O)cc1` gave T cruzi inh inactive, CSC inhib inactive, Mdm2-MdmX inh inactive, SKKanGAS inh inactive and Beta apoptosis inactive.
Screening COc1ccccc1OP(=O)(Nc1cccnc1)Oc1ccccc1OC returned T cruzi inh inactive, Mdm2-MdmX inh 51, SKKanGAS inh inactive, Lmaj promast inactive, Mdm2 MdmX conf 48 and Full FLuc ctr 74.
For CN1C(=O)/C(=C/c2cccn2-c2ccc3ccccc3c2)C(=O)NC1=S the results were T cruzi inh inactive, CSC inhib inactive, Mdm2-MdmX inh 100, SKKanGAS inh inconclusive, Lmaj promast 100, Beta apoptosis inactive and Mdm2 MdmX conf inactive.
`COc1cc2c(cc1O)C[C@H]1NCCc3cc4c(c-2c31)OCO4` gave T cruzi inh inactive, CSC inhib inactive, Mdm2-MdmX inh 61, SKKanGAS inh inactive, Lmaj promast 99, Beta apoptosis inactive, Mdm2 MdmX conf inactive and Full FLuc ctr 41.
Screening C[n+]1c(-c2ccccc2)cc(-c2ccc(O)cc2)cc1-c1ccccc1 returned T cruzi inh inactive, CSC inhib inactive, Mdm2-MdmX inh inactive, SKKanGAS inh inactive, Lmaj promast inactive and Beta apoptosis inactive.
Screening COc1cc2c(cc1OC)-c1c(OC)c(OC)cc3c1C(C2)N(C)CC3 (stereo unspecified) returned T cruzi inh inactive, CSC inhib inactive, Mdm2-MdmX inh inactive, SKKanGAS inh inactive and Lmaj promast inactive.
For Cc1cc(C)cc(N2C(=O)NC(=O)/C(=C\c3cccn3-c3ccccc3)C2=O)c1 the results were T cruzi inh inactive, CSC inhib inconclusive, Mdm2-MdmX inh inactive, SKKanGAS inh inactive, Lmaj promast inactive and Beta apoptosis inactive.
For CN(C)c1ccc(/C=C2/C(=N\O)C3CCN2CC3)cc1 the results were T cruzi inh inactive, CSC inhib inactive, Mdm2-MdmX inh inactive, SKKanGAS inh inactive and Beta apoptosis inactive.
`COc1cc2c(cc1OC)-c1c3c(cc4c1[C@@H](C2)N(C)CC4)OCO3` gave T cruzi inh inactive, Mdm2-MdmX inh 54, SKKanGAS inh inactive, Lmaj promast 97, Beta apoptosis inactive, Mdm2 MdmX conf 48 and Full FLuc ctr 40.
Screening COC(=O)C1=C(c2ccc(F)cc2OCc2ccccc2)C[C@@H]2CC[C@H]1N2C(=O)NC1CC1 returned CSC inhib inactive, Mdm2-MdmX inh inactive and Beta apoptosis inactive.
For O=c1[nH]c(=O)n(-c2ccccc2)c(O)c1/C=C1/C(c2ccccc2)=Nc2ccccc21 the results were T cruzi inh inactive, CSC inhib 88, Mdm2-MdmX inh 61, SKKanGAS inh inactive, Lmaj promast 79, Beta apoptosis inactive, Mdm2 MdmX conf 62 and Full FLuc ctr 75.
For CC1CCCC(NC(=O)COC(=O)c2cn(C)c3ccccc23)C1C (stereo unspecified) the results were CSC inhib inactive, Mdm2-MdmX inh inactive and Beta apoptosis inactive.
For C[C@@H]1O[C@@H](O[C@H]2C[C@@H](O)[C@]3(CO)[C@H]4[C@H](O)C[C@]5(C)[C@@H](C6COC(=O)C6)CC[C@]5(O)[C@@H]4CC[C@]3(O)C2)[C@H](O)[C@H](O)[C@H]1O (stereo partly specified) the results were T cruzi inh inactive, CSC inhib 82, Mdm2-MdmX inh 58, SKKanGAS inh inactive, Lmaj promast inactive, Beta apoptosis inactive, Mdm2 MdmX conf 67 and Full FLuc ctr inactive.
`O=c1c2ccccc2nc(Cc2cccc([N+](=O)[O-])c2)n1-c1ccc(O)cc1` gave T cruzi inh inactive, CSC inhib inactive, Mdm2-MdmX inh inactive, SKKanGAS inh inactive and Beta apoptosis inactive.
COc1ccc(-[n+]2c(-c3ccccc3)cc(-c3ccccc3)cc2-c2ccccc2)cc1 was read as T cruzi inh inactive, CSC inhib inactive, Mdm2-MdmX inh 87, SKKanGAS inh inactive, Beta apoptosis 111, Mdm2 MdmX conf 88 and Full FLuc ctr inactive.
`Clc1cc(I)cc(Cl)c1NC1=NCCN1` gave T cruzi inh inactive, CSC inhib inactive, Mdm2-MdmX inh inactive, SKKanGAS inh inactive and Beta apoptosis inactive.
For COc1nc2ccccc2nc1N1CCN(C)CC1 the results were T cruzi inh inactive, CSC inhib inactive, Mdm2-MdmX inh inactive, SKKanGAS inh inactive and Beta apoptosis inactive.
